Screening data from PubChem.
Rin1-Abl PPI inh – inhibitors of Rin1-Abl protein binding, primary screen, biochemical, TR-FRET; inhibition, % at 7.35 µM; 360,000 compounds, 0.4% hits; AID 588664, 2011; in the data active means inhibition above about 5%, passing the limit was not always enough
Rpn11 inh – Rpn11 (PSMD14) deubiquitinase inhibitors, primary screen, biochemical, fluorescence polarization, uHTS. human 26S proteasome, Ub4-pepOG fluorescence polarization; 20S core pre-blocked with epoxomicin. 26S proteasome non-ATPase regulatory subunit 14 (Homo sapiens), O00487. 360,000 compounds, 0.59% hits. inhibition, % at 20 µM. AID 588493, 2011;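 active means inhibition at 20 µM, scaled to each plate's controls, above about 33%, limit read from the data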
Target sequence (O00487 whole entry, looked up): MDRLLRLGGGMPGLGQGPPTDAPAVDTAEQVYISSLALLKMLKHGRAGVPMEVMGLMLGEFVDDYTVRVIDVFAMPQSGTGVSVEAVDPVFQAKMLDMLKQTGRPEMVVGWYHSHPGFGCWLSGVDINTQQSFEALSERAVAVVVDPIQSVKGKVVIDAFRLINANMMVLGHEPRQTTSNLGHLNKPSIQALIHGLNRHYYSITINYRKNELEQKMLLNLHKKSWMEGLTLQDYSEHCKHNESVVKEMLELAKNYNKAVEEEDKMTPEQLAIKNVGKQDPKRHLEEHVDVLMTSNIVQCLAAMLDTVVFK
XiGFP reactiv – activators of inactive X chromosome reactivation, primary screen, imaging, XiGFP fibroblasts, GFP high-content imaging, set 2; 360,000 compounds, 0.055% hits; XiGFP mouse fibroblasts, % GFP-positive cells imaging, 3 d; cells co-treated with 5-aza-dC sensitizer; scaled so ellipticine positive control = 100%; activation, % at 7.58 µM; AID 743238, 2013;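 active means mean normalized replicate activation at least 10% and every replicate at or above 10%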;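 further: 0% = median of on-plate neutral control wells and 100% = ellipticine 6 µM median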
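assay system = SV40-immortalized XiGFP fibroblast cells, line 68-5-11 | buffer or medium = DMEM plus 5-aza-dC sensitizer | doses = single-point pinned compound dosing | times = 3-day compound exposure, then 15 min fixation at room temperature | benchmarks = positive control ellipticine, 6 µM final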
ABHD5-PLIN5 inh – ABHD5-PLIN5 interaction inhibitors, primary screen, cell lysate, split luciferase complementation, luminescence; 360,000 compounds, 0.78% hits; Split G. princeps luciferase complementation, 4 h; Perilipin-5 (Homo sapiens) + 1-acylglycerol-3-phosphate O-acyltransferase ABHD5 (Homo …; inhibition, % at 4 µM;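 active means inhibition above the mean inhibition across every tested compound plus 3 SD, cut at about 22% in these data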;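 further: 0% = DMSO only wells and the 100% control is not disclosed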
NadD inh – inhibitors of S. aureus NadD, primary screen, biochemical, colorimetric, uHTS; Nicotinate-nucleotide adenylyltransferase NadD (Staphylococcus aureus N315); purified NadD enzyme, colorimetric absorbance read-out; inhibition, % at 20 µM; 360,000 compounds, 0.78% hits; AID 602399, 2012; in the data active means inhibition above about 26%
ABHD5 PLIN5 conf – ABHD5-PLIN5 interaction inhibitors, confirmation, biochemical, luminescence. shares compounds with ABHD5-PLIN5 inh. inhibition, % at 4 µM. AID 651612, 2012. 2,200 compounds, 67% hits; in the data active means inhibition above about 23%;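 further: 0% = DMSO vehicle wells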
HNF4 split-luc – HNF4 dimerization inhibitors, counter-screen for ABHD5-PLIN5 interaction inhibitor project, biochemical, split-luciferase complementation, luminescence; shares compounds with ABHD5-PLIN5 inh; inhibition, % at 4 µM; 2,200 compounds, 77% hits; AID 651674, 2012;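 active means mean inhibition across replicate wells exceeding the computed hit threshold, cut at about 13% in these data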;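 further: light from luciferase halves that rejoin when HNF4 fusion proteins dimerize; 0% = DMSO only wells and the 100% control is not given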
Starred values were filed as active, the others as inactive; nt = not tested or not shown. Only some compounds are listed: those with a hit (about 1.9% of all), similar ones and a draw of the others.

SMILES | Rin1-Abl PPI inh | Rpn11 inh | XiGFP reactiv | ABHD5-PLIN5 inh | NadD inh | ABHD5 PLIN5 conf | HNF4 split-luc
O=C(/C(=C/O)N=Nc1ccc(Cl)cc1)c1ccncc1 | -1 | 4 | nt | 38* | 6 | 38* | -7
CC(=O)N1C[C@@H]2C(c3ccc(Br)cc3)[C@H](C1)N2C(=O)NC(C)C (stereo partly specified) | nt | nt | 0 | nt | nt | nt | nt
O=C(C1CCC1)N1CC[C@@H]2[C@H](CO)Nc3ccc(C4=CCCCC4)cc3[C@@H]21 | nt | nt | 0 | nt | nt | nt | nt
CCCNC(=O)N1CCC2(CC1)CN(C(C)=O)[C@H](CO)c1[nH]c3cc(OC)ccc3c12 | nt | nt | 0 | nt | nt | nt | nt
O=C(Cc1ccccc1)Nc1ccc(S(=O)(=O)N2CCOCC2)cc1 | 1 | 5 | 0 | -18 | -3 | nt | nt
COc1cc(/C=C/C(=O)c2ccc(O)cc2)ccc1OCC#N | -1 | 6 | 0 | 18 | -5 | nt | nt
CCCN1C[C@H](C)[C@@H](OC)CN(C)C(=O)c2ccc(NC(=O)c3ccc(F)cc3)cc2OC[C@@H]1C | nt | nt | 0 | nt | nt | nt | nt
c1ccc(-c2csc3ncnc(NCCCN4CCOCC4)c23)cc1 | 0 | 7 | nt | -5 | -7 | nt | nt
O=C(/C=C/c1ccc(-c2ccccc2)o1)c1ccccc1 | 0 | 18 | 0 | 11 | 7 | nt | nt
CC1=NN(c2ccccc2)C(c2ccco2)C1 (stereo unspecified) | 3 | 0 | 0 | -5 | 2 | nt | nt
C[C@H]1CN([C@@H](C)CO)C(=O)c2cc(-c3ccccc3F)cnc2O[C@H]1CN(C)C(=O)C1CC1 | nt | nt | -1 | nt | nt | nt | nt
O=C(O)CCc1ccc(-c2ccc(Cl)cc2)o1 | 3 | -1 | nt | 43* | 1 | -2 | 10
C[C@H]1CN([C@@H](C)CO)C(=O)c2cccc(NC(=O)NC3CCCCC3)c2O[C@@H]1CN(C)Cc1ccc(C(=O)O)cc1 | nt | nt | 0 | nt | nt | nt | nt
CCOc1ccc(S(=O)(=O)NCc2ccco2)c2ccccc12 | -2 | 3 | nt | 26* | -2 | 8 | 7
O=C(O)COc1ccccc1/C=C1\C(=O)Nc2ccc(Br)cc21 | 1 | -4 | 0 | 34* | -3 | 42* | 44*
Cc1ccc(C(=O)C(C(=O)/C=C/c2ccccc2)=C2SCCCS2)cc1 | -1 | 6 | nt | 31* | -4 | 66* | 50*
Cc1noc(C)c1NC(=O)Nc1ccc2c(c1)C(=O)N([C@H](C)CO)C[C@@H](C)[C@H](CN(C)C(=O)Nc1ccc(F)cc1)OCCCC[C@H](C)O2 | nt | nt | 0 | nt | nt | nt | nt
COc1cccc(C(=O)Nc2ccc3c(c2)C(=O)N(C)[C@@H]2CC[C@@H](CC(=O)NCC4CC4)O[C@H]2CO3)c1 | nt | nt | 1 | nt | nt | nt | nt
CCOC(=O)c1cnc2c(C)cccc2c1NCc1ccco1 | -1 | -4 | nt | 24* | -7 | 4 | 8
COc1ccc(C(=O)OCC(=O)N2CCN(S(=O)(=O)c3ccc(C)cc3)CC2)cc1[N+](=O)[O-] | 2 | 4 | 1 | 86* | -8 | 2 | 7
CCN(CC)CCOc1ccc(/C(=C(\Cl)c2ccccc2)c2ccccc2)cc1 | 0 | -2 | 0 | 49* | 1 | 76* | 29*
COC1=CC(=O)C(OC)=C(OC)C1=O | 1 | 5 | 0 | 26* | 1 | 52* | 73*
